This note sets out measurements from ChEMBL document CHEMBL3352082, “Pyrazole derivatives as potent inhibitors of c-Jun N-terminal kinase: synthesis and SAR studies” (Bioorg Med Chem, 2014).

Assay [1] has as its target Mitogen-activated protein kinase 8 (Homo sapiens, UniProt P45983). The experiment in a line: Inhibition of FLAG-tagged JNK-1 (unknown origin) transfected in African green monkey COS cells by SDS-PAGE analysis. In kind it is cell-based. Summed up: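 COS cells transfected with FLAG-tagged JNK-1 and exposed to 0.5 M sorbitol for 30 min to activate JNK-1. FLAG-JNK immunoprecipitated with GST-ATF2 substrate, and the precipitate pretreated with compound and incubated in buffer B. Phosphorylated substrate separated by SDS–PAGE, visualized by autoradiography and quantified by Cerenkov counting through a kinase profiler service.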

Assay [2] has as its system Rattus norvegicus. The experiment in a line: Antiinflammatory activity in po dosed rat paw edema model assessed as inhibition of carrageenan-induced paw edema administered 1 hr prior to carrageenan challenge measured after 1 hr.
For assay [3], the system named is Rattus norvegicus. As to the kind of experiment: Antiinflammatory activity in po dosed rat paw edema model assessed as inhibition of carrageenan-induced paw edema administered 1 hr prior to carrageenan challenge measured after 2 hrs.
In assay [4] the test system is Rattus norvegicus. As to the kind of experiment: Antiinflammatory activity in po dosed rat paw edema model assessed as inhibition of carrageenan-induced paw edema administered 1 hr prior to carrageenan challenge measured after 3 hrs.
Assay [5] concerns Rattus norvegicus. As to the kind of experiment: Antiinflammatory activity in po dosed rat paw edema model assessed as inhibition of carrageenan-induced paw edema administered 1 hr prior to carrageenan challenge measured after 4 hrs.
The subject of assay [6] is Rattus norvegicus. As to the kind of experiment: Antiinflammatory activity in rat paw edema model assessed as inhibition of carrageenan-induced paw edema at 50 mg/kg, po administered 1 hr post carrageenan challenge measured after 1 hr. In kind it is functional. To be noted: in the assay text read “1 hr prior to carrageenan challenge” for “1 hr post carrageenan challenge”. Put shortly:
(§1)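 Rats given test compounds as an oral suspension; 1 h later 1% carrageenan injected into the subplantar region of the right paw. Paw volume read by digital plethysmometer at 1, 2, 3 and 4 h. Reported as mean paw volume (mL) ± SEM with % inhibition; significance p <0.01 / p <0.05. Method after Winter et al.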

Assay [7] relates to Rattus norvegicus. As to the kind of experiment: Antiinflammatory activity in rat paw edema model assessed as inhibition of carrageenan-induced paw edema at 50 mg/kg, po administered 1 hr post carrageenan challenge measured after 2 hrs. The class given is functional. To be noted: in the assay text read “1 hr prior to carrageenan challenge” for “1 hr post carrageenan challenge”. Put shortly: as §1

Assay [8] deals with Rattus norvegicus. The experiment in a line: Antiinflammatory activity in rat paw edema model assessed as inhibition of carrageenan-induced paw edema at 50 mg/kg, po administered 1 hr post carrageenan challenge measured after 3 hrs. The class given is functional. To be noted: in the assay text read “1 hr prior to carrageenan challenge” for “1 hr post carrageenan challenge”. Put shortly: as §1

The test system of assay [9] is Rattus norvegicus. The experiment in a line: Antiinflammatory activity in rat paw edema model assessed as inhibition of carrageenan-induced paw edema at 50 mg/kg, po administered 1 hr prior to carrageenan challenge measured after 4 hrs.
Assay [10] deals with c-Jun N-terminal kinase, JNK (Homo sapiens, UniProt P45983+P53779+P45984). The experiment in a line: Inhibition of JNK (unknown origin). In kind it is protein assay.
Assay [11] relates to Rattus norvegicus. The experiment in a line: Antiinflammatory activity in po dosed rat paw edema model assessed as inhibition of carrageenan-induced paw edema […] measured after 1 hr. In kind it is functional. Summed up: as §1
For assay [12], the system named is Rattus norvegicus. As to the kind of experiment: Antiinflammatory activity in po dosed rat paw edema model assessed as inhibition of carrageenan-induced paw edema […] measured after 2 hrs. In kind it is functional. Summed up:
as §1

The subject of assay [13] is Rattus norvegicus. As to the kind of experiment: Antiinflammatory activity in po dosed rat paw edema model assessed as inhibition of carrageenan-induced paw edema […] measured after 3 hrs. The class given is functional. Put shortly: as §1
Assay [14] has as its system Rattus norvegicus. The experiment in a line: Antiinflammatory activity in po dosed rat paw edema model assessed as inhibition of carrageenan-induced paw edema […] measured after 4 hrs. The class given is functional. Put shortly: as §1

Structures are written as SMILES.

Sequence of Mitogen-activated protein kinase 8 (P45983 whole entry): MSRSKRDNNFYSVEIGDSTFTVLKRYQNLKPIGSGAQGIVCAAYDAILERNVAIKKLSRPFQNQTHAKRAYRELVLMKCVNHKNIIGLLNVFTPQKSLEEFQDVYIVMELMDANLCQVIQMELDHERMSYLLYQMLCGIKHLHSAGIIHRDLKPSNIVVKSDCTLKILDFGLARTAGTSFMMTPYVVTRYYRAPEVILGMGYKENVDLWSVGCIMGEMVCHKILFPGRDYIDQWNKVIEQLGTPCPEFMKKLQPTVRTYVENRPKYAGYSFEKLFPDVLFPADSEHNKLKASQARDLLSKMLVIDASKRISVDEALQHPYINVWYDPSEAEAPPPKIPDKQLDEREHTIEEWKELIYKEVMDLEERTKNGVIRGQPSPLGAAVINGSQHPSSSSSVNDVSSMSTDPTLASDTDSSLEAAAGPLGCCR

With `O=C(NCc1ccc(Cl)c(Cl)c1)c1cc(-c2ccccc2)[nH]n1`, in [1], the IC50 was determined as 5.8 µM. Also, the “inhibition (INH)” value was 45.16% in assay [2], 44.31% in assay [3], 27.02% in [4] and 10.11% in assay [5].

`CC(=O)c1cccc(NC(=O)c2cc(-c3ccccc3)[nH]n2)c1` came in with an IC50 in assay [1] of 6.9 µM. For the same molecule, the “inhibition (INH)” value in assay [2] worked out at 41.3%; in assay [3], 56.7%; in [4], 74.32%; in [5], 56.8%.

With `O=C(NCc1ccco1)c1cc(-c2ccccc2)[nH]n1`, the IC50 in assay [1] was found to be 2.8 µM. Moreover, the “inhibition (INH)” value in assay [2] amounted to 73.11%; in [3], 81.81%; in [4] it was 91.89%; in assay [5], 66.33%.

In assay [1], `COc1ccc(CNC(=O)c2cc(-c3ccccc3)[nH]n2)cc1` returned an IC50 of 6.1 µM. Also, the “inhibition (INH)” value in assay [2] worked out at 41.93%; in assay [3], 39.77%; in assay [4], 32.43%; in [5] it was 16.46%.

`O=C(Nc1ccc(Br)cc1)c1cc(-c2ccccc2)[nH]n1` showed an IC50 in assay [1] of 5.9 µM. The “inhibition (INH)” value in assay [2] is reported as 42.16%; in [3], 46.31%; in assay [4], 51.4%; in [5], 38.22%.

`O=C(NCc1ccc(F)cc1)c1cc(-c2ccccc2)[nH]n1` yielded an IC50 in assay [1] of 2.9 µM. Besides, the “inhibition (INH)” value in [2] is recorded as 67.86%; in [3], 70.27%; in assay [4], 75.27%; in assay [5], 54.66%.

The molecule `O=C(NC1CC1)c1cc(-c2ccccc2)[nH]n1` showed an IC50 in assay [1] of 6.2 µM. Moreover, the “inhibition (INH)” value was 69.89% in [2], 85.22% in assay [3], 88.13% in assay [4] and 55.87% in [5].

As to `O=C(O)Cc1ccccc1Nc1c(Cl)cccc1Cl` [DICLOFENAC SODIUM], the inhibition in vivo at 50 mg/kg in assay [6] was found to be 23%; in [7] it was 36%; in assay [8], 47%; in assay [9] it was 51%.

Take `COc1ccc(NC(=O)c2cc(-c3ccccc3)[nH]n2)cc1`: the IC50 in [1] turned out to be 8.1 µM. Besides, the “inhibition (INH)” value was determined as 33.3% in assay [2], 79.54% in assay [3], 81.08% in assay [4] and 66.44% in assay [5].

In assay [1], `O=C(Nc1nccs1)c1cc(-c2ccccc2)[nH]n1` showed an IC50 of 6.8 µM. Moreover, the “inhibition (INH)” value in assay [2] was found to be 45.31%; in [3] it was 51.06%; in assay [4], 54.65%; in assay [5], 31.4%.

Molecule `c1ccc2c(-c3ccncc3)n[nH]c2c1` showed a pIC50 in [10] of 5.8.

Consider `O=C(Nc1cc(Cl)ccc1Cl)c1cc(-c2ccccc2)[nH]n1`, for which, in [1], inhibition was half-maximal at 6.2 µM (IC50). The “inhibition (INH)” value in assay [2] is on record as 31.02%; in assay [3] it was 40.16%; in assay [4], 45.47%; in [5] it was 18.9%.

As to `O=C(NCc1ccccc1)c1cc(-c2ccccc2)[nH]n1`, the half-inhibitory concentration (IC50) in assay [1] was found to be 9.1 µM. The “inhibition (INH)” value in [2] came out at 35.48%; in [3] it was 53.4%; in assay [4], 48.64%; in [5], 25.66%.

Molecule `O=C(Nc1ccc([N+](=O)[O-])cc1)c1cc(-c2ccccc2)[nH]n1` came in with a half-inhibitory concentration (IC50) in [1] of 9.8 µM. The “inhibition (INH)” value in assay [2] was found to be 89.24%; in assay [3], 94.31%; in assay [4], 92.56%; in assay [5] it was 68.7%.

As for `O=C(Nc1ccc2[nH]c(S)nc2c1)c1cc(-c2ccccc2)[nH]n1`, it took 2.9 µM to reach half-maximal inhibition in assay [1] (IC50). The “inhibition (INH)” value was determined as 94.62% in [2], 95.45% in assay [3], 91.62% in assay [4] and 74.15% in [5].

Take `CC(NC(=O)c1cc(-c2ccccc2)[nH]n1)c1cccc2ccccc12` (configuration not stated): the “inhibition (INH)” value in assay [11] came to 61.29%; in assay [12] it was 73.86%; in assay [13], 74.32%; in assay [14], 50.64%.

For `CC(C)(C)c1cc(NC(=O)c2cc(-c3ccccc3)[nH]n2)no1`, the “inhibition (INH)” value is reported as 68.6% in assay [2], 70.6% in assay [3], 52.8% in [4] and 41.7% in [5].

As for `O=C(Nc1ccccn1)c1cc(-c2ccccc2)[nH]n1`, the IC50 in assay [1] amounted to 8.9 µM. Besides, the “inhibition (INH)” value in [2] is 33.3%; in assay [3], 79.54%; in assay [4] it was 81.08%; in assay [5] it was 64.26%.

The molecule `Cc1cc(C)c(NC(=O)c2cc(-c3ccccc3)[nH]n2)c(C)c1` had an IC50 in assay [1] of 11.9 µM. In addition, the “inhibition (INH)” value is on record as 53.65% in assay [2], 45.6% in assay [3], 44.24% in [4] and 26.8% in [5].

In turn, `COc1ccc(CNC(=O)c2cc(-c3ccccc3)[nH]n2)cc1OC` yielded an IC50 in [1] of 5.8 µM. Further, the “inhibition (INH)” value in [2] stood at 54.83%; in assay [3], 46.59%; in assay [4], 43.24%; in assay [5] it was 24.8%.

On to `O=C(Nc1ccc(O)cc1)c1cc(-c2ccccc2)[nH]n1`, for which the “inhibition (INH)” value stood at 22.11% in assay [2], 43.24% in assay [3], 23.28% in assay [4] and 16.64% in [5].

In assay [1], `O=C(Nc1ccc(Cl)c(F)c1)c1cc(-c2ccccc2)[nH]n1` displayed a half-maximal inhibitory concentration (IC50) of 3.1 µM. Besides, the “inhibition (INH)” value in assay [2] is listed as 68.81%; in assay [3] it was 72.7%; in [4], 90.54%; in assay [5] it was 64.22%.

In turn, `O=C(Nc1ccccc1)c1cc(-c2ccccc2)[nH]n1` returned an IC50 in assay [1] of 9.6 µM. Further, the “inhibition (INH)” value in assay [2] stood at 32.48%; in assay [3], 35.02%; in [4], 45.64%; in assay [5], 30.58%.

Consider `COc1ccc(-c2cc(NC(=O)c3cc(-c4ccccc4)[nH]n3)no2)cc1`, for which inhibition in assay [1] was half-maximal at 3.2 µM (IC50). For the same molecule, the “inhibition (INH)” value in assay [2] is reported as 68.81%; in [3], 72.72%; in assay [4], 90.54%; in assay [5], 71.66%.
